Results from different studies.
Each line is one published result; the experiments were not run side by side.
Target: Bone morphogenetic protein receptor type-1A (BMPR1A, Homo sapiens, UniProt P36894)

| Compound | assay | conditions | remaining binding [%] |
| --- | --- | --- | --- |
| c1ccc(N2CCN(Cc3nc4ccccc4[nH]3)CC2)nc1 | binding, competition with immobilised ligand | 1 µM | 86 |
| C[C@@H](c1ccc(-n2cnc3c(N)ncnc32)cc1)N1CCc2nn(C)c(Cc3ccccc3)c2C1=O | binding, competition with immobilised ligand | 0.1 µM | 100 |
| CN(C)c1nccc(-c2cnc3ncccn23)n1 | binding | 1 µM | 100 |
| O=C(O)[C@H]1[C@H](Cn2nnc3ccccc3c2=O)CC[C@@H]1C(=O)c1ccc(OCCC2CCOCC2)cc1 | binding, competition with immobilised ligand | 1 µM | 61 |
| N[C@H]1CCN(c2nccc(-c3cnn4ncccc34)n2)C1 | binding | 1 µM | 75 |
| COc1cnc(Nc2cccc(S(N)(=O)=O)c2)nc1N1CCN(c2ccccc2)C(=O)C1 | binding, competition with immobilised ligand | 1 µM | 67 |
| CN(c1nccc(-c2cnn3ncccc23)n1)C1CC1 | binding | 1 µM | 78 |
| Cc1nccc(COC(=O)N2C[C@@H]3[C@@H](CNC(=O)c4ccc5[nH]nnc5c4)[C@@H]3C2)n1 | binding, competition with immobilised ligand | 1 µM | 85 |
| COc1cnc(Nc2cccc(S(N)(=O)=O)c2)nc1N1CCN(c2ccccc2)CC1 | binding, competition with immobilised ligand | 1 µM | 100 |
| O=C(NCC1CCOCC1)c1n[nH]cc1NC(=O)c1c(F)cccc1F | binding, competition with immobilised ligand | 1 µM | 89 |
| O=C(NCCCN1CCOCC1)c1ccc(Nc2nccc(-c3cc4ccccc4s3)n2)cc1 | binding, competition with immobilised ligand | 1 µM | 78 |
| CN(C)c1ncc(F)c(-c2cnn3ncccc23)n1 | binding | 1 µM | 100 |
| CCN1CCN(Cc2ccc(C(=O)Nc3ccc(C)c(Oc4ccc5c(c4)CC(=O)N5)c3)cc2C(F)(F)F)CC1 | binding, competition with immobilised ligand | 1 µM | 100 |
| CC(=O)N1CCC(c2ccc(C(=O)NC(=N)N)cc2C(F)(F)F)CC1 | binding, competition with immobilised ligand | 1 µM | 100 |
| CN(CCCC(F)(F)F)c1nccc(-c2cnn3ncccc23)n1 | binding | 1 µM | 83 |
| C=CC(=O)N1CCC(C(=O)NCC(=O)N2CCN(c3nc(-c4cnc(N)nc4C(F)F)nc(N4CCOCC4)n3)CC2)CC1 | binding, competition with immobilised ligand | 1 µM | 80 |
| CS(=O)(=O)NCC[C@H](NC(=O)c1cncc2c1cnn2-c1ccc(F)cc1)c1ccnc(S(C)(=O)=O)c1 | binding, competition with immobilised ligand | 1 µM | 92 |
| Cc1cnc(Nc2ccc(C(=O)N3CCC(N4CCCC4)CC3)cc2)nc1-c1cc2ccccc2s1 | binding, competition with immobilised ligand | 1 µM | 60 |
| CN(C)c1ncnc(-c2ccc3nc(Nc4cc(CN5CCN(C(=O)CC(F)(F)F)CC5)ccn4)[nH]c3c2)c1Cl | cell-free assay, competition with immobilised ligand | 1 µM | 95 |
| O=C(c1ccc(Nc2nccc(-c3cc4ccccc4s3)n2)cc1)N1CCC(N2CCCC2)CC1 | binding, competition with immobilised ligand | 1 µM | 75 |
